Results from ChEMBL document CHEMBL1149681, “OSW-1 analogues: modification of the carbohydrate moiety” (Bioorg Med Chem Lett, 2007).

What was measured:
Format in all cases: functional, cell-based
[1] = system: MDA-MB-231; experiment: Antitumor activity against human MDA-MB-231 cells by methylene blue staining method
Procedure, shortened: (§1)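 Cells grown in RPMI1640 with 10% fetal bovine serum, seeded in 96-well plates and cultured overnight at 37 °C, 5% CO2 before serially diluted samples were added. After 3 days of culture, stained 30 min with 0.05% methylene blue in 10 mM Tris pH 8.5, washed with water, dye extracted with 3% HCl, OD660 read. Independent triplicates; IC50 from means. Cisplatin control included in each assay.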

[2] = system: NCI-H460; experiment: Antitumor activity against human NCI-H460 cells by methylene blue staining method; procedure, shortened: as §1
[3] = system: PC-3; experiment: Antitumor activity against human PC3 cells by methylene blue staining method; procedure, shortened: as §1
[4] = system: T47D; experiment: Antitumor activity against human T47D cells by methylene blue staining method; procedure, shortened: as §1
[5] = system: DLD-1; experiment: Antitumor activity against human DLD1 cells by methylene blue staining method; procedure, shortened: as §1
[6] = system: A498; experiment: Antitumor activity against human A498 cells by methylene blue staining method; procedure, shortened: as §1
[7] = system: HCT-116; experiment: Antitumor activity against human HCT116 cells by methylene blue staining method; procedure, shortened: as §1
[8] = system: UO-31; experiment: Antitumor activity against human UO31 cells by methylene blue staining method; procedure, shortened: as §1

Structure (SMILES)	IC50 [1]	IC50 [2]	IC50 [3]	IC50 [4]	IC50 [5]	IC50 [6]	IC50 [7]	IC50 [8]
COc1ccc(C(=O)O[C@H]2[C@H](O[C@@H]3CCO[C@H](O[C@H]4C[C@H]5[C@@H]6CCc7cc(O)ccc7[C@H]6CC[C@]5(C)[C@@]4(O)[C@H](C)C(=O)CCC(C)C)[C@H]3OC(C)=O)OC[C@@H](O)[C@@H]2O)cc1	10.9 µM	13.7 µM						
COc1ccc(C(=O)O[C@H]2[C@H](O[C@H]3[C@H](OC(C)=O)[C@@H](O[C@H]4C[C@H]5[C@@H]6CCc7cc(O)ccc7[C@H]6CC[C@]5(C)[C@@]4(O)[C@H](C)C(=O)CCC(C)C)OC[C@H]3O)OC[C@@H](O)[C@@H]2O)cc1	0.68 µM	0.26 µM	1.4 µM	0.71 µM	1.18 µM	0.43 µM		
COc1ccc(C(=O)O[C@H]2[C@H](O[C@H]3[C@H](OC(C)=O)[C@@H](O[C@H]4C[C@H]5[C@@H]6CCc7cc(O)ccc7[C@H]6CC[C@]5(C)[C@@]4(O)[C@H](C)C(=O)CCC(C)C)OC[C@H]3F)OC[C@@H](O)[C@@H]2O)cc1	0.85 µM	2.59 µM	0.68 µM	2.81 µM	1.72 µM	0.3 µM	2.9 µM	0.056 µM
COc1ccc(C(=O)O[C@@H]2CCO[C@H]2O[C@H]2[C@H](OC(C)=O)[C@@H](O[C@H]3C[C@H]4[C@@H]5CCc6cc(O)ccc6[C@H]5CC[C@]4(C)[C@@]3(O)[C@H](C)C(=O)CCC(C)C)OC[C@H]2O)cc1	18.2 µM	5.75 µM						
COc1cccc2c1C(=O)c1c(O)c3c(c(O)c1C2=O)C[C@@](O)(C(=O)CO)C[C@@H]3O[C@H]1C[C@H](N)[C@H](O)[C@H](C)O1 [DOXORUBICIN]	0.1 µM	0.0037 µM	0.2 µM	0.027 µM	0.1 µM	0.035 µM	0.037 µM	0.1 µM
CC(=O)O[C@@H]1[C@@H](O[C@H]2C[C@H]3[C@@H]4CCc5cc(O)ccc5[C@H]4CC[C@]3(C)[C@@]2(O)[C@H](C)C(=O)CCC(C)C)OC[C@@H](O)[C@H]1O[C@@H]1OC[C@@H](O)[C@H](O)[C@H]1O	6.94 µM	9.98 µM						
